Columns and labels:
Cannabinoid receptor 1 [1] = molecular target: T1, Cannabinoid receptor 1 (Homo sapiens, UniProt P21554); assay: Antagonist activity at human CB1-receptor expressed in CHO-K1 cells coexpressing G-alpha16 pre-incubated for 10 mins and later treated with 100 nM CB-receptor agonist, CP55940 by Fluo-4-AM dye based calcium mobilization assay; format: cell-based
Procedure, shortened: (§1)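 CHO-K1 cells stably co-expressing Gα16 and human CB1 or CB2, loaded with 2 μM fluo-4 AM in HBSS pH 7.4 at 37 °C for 45 min. Pre-incubated with compound for 10 min at room temperature, then CP55940 added at 100 nM. Peak calcium read over 60 s (ex 485/em 525 nm). Rimonabant positive control. Actives got eight-point curves in triplicate, sigmoidal fit for IC50.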

Cannabinoid receptor 2 [2] = molecular target: T2, Cannabinoid receptor 2 (Homo sapiens, UniProt P34972); assay: Antagonist activity at human CB2-receptor expressed in CHO-K1 cells coexpressing G-alpha16 at 10 uM pre-incubated for 10 mins and later treated with 100 nM CB-receptor agonist, CP55940 by Fluo-4-AM dye based calcium mobilization assay; format: functional, cell-based; procedure, shortened: as §1
Cannabinoid receptor 2 [3] = molecular target: T2, Cannabinoid receptor 2; assay: Agonist activity at human CB2-receptor expressed in CHO-K1 cells coexpressing G-alpha16 by Fluo-4-AM dye based calcium mobilization assay; format: functional, cell-based
Cannabinoid receptor 2 [4] = molecular target: T2, Cannabinoid receptor 2; assay: Antagonist activity at human CB2-receptor expressed in CHO-K1 cells coexpressing G-alpha16 pre-incubated for 10 mins and later treated with 100 nM CB-receptor agonist, CP55940 by Fluo-4-AM dye based calcium mobilization assay; format: functional, cell-based; procedure, shortened: as §1
Cannabinoid receptor 1 [5] = molecular target: T1, Cannabinoid receptor 1; assay: Antagonist activity at human CB1-receptor expressed in CHO-K1 cells coexpressing G-alpha16 at 10 uM pre-incubated for 10 mins and later treated with 100 nM CB-receptor agonist, CP55940 by Fluo-4-AM dye based calcium mobilization assay; format: cell-based; procedure, shortened: as §1
Cannabinoid receptor 1 [6] = molecular target: T1, Cannabinoid receptor 1; assay: Agonist activity at human CB1-receptor expressed in CHO-K1 cells coexpressing G-alpha16 at 10 uM by Fluo-4-AM dye based calcium mobilization assay; format: cell-based; conditions: cho-k1, 10 µM
Procedure, shortened: (§2)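 CHO-K1 cells stably co-expressing Gα16 and human CB1 or CB2, seeded 24 h. Loaded with 2 μM fluo-4 AM in HBSS (with sulfinpyrazone, pH 7.4) at 37 °C for 45 min. Compound added and calcium fluorescence recorded (ex 485/em 525 nm). CP55940 positive control, DMSO negative control. Compounds with >50% activation at 10 μM got eight-point curves in triplicate, sigmoidal fit for EC50.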

Cannabinoid receptor 2 [7] = molecular target: T2, Cannabinoid receptor 2; assay: Agonist activity at human CB2-receptor expressed in CHO-K1 cells coexpressing G-alpha16 at 10 uM by Fluo-4-AM dye based calcium mobilization assay; format: functional, cell-based; procedure, shortened: as §2
Cannabinoid receptor 1 [8] = molecular target: T1, Cannabinoid receptor 1; assay: Agonist activity at human CB1-receptor expressed in CHO-K1 cells coexpressing G-alpha16 by Fluo-4-AM dye based calcium mobilization assay; format: cell-based
Cannabinoid receptor 2 [9] = molecular target: T2, Cannabinoid receptor 2; assay: Agonist activity at human CB2-receptor expressed in CHO-K1 cells coexpressing G-alpha16 assessed as maximum efficacy by Fluo-4-AM dye based calcium mobilization assay relative to CP55940; format: functional, cell-based; procedure, shortened: as §2
Cannabinoid receptor 1 [10] = molecular target: T1, Cannabinoid receptor 1; assay: Agonist activity at human CB1-receptor expressed in CHO-K1 cells coexpressing G-alpha16 assessed as maximum efficacy by Fluo-4-AM dye based calcium mobilization assay relative to CP55940; format: cell-based; procedure, shortened: as §2
[11] = Kinetic aqueous solubility of compound in phosphate-buffer containing 1% DMSO ultrasonicated for 10 mins at pH 1.4 measured using 80-95% methanol in water as gradient for 19 mins by HPLC analysis; format: physicochemical; conditions: pH 1.4, 10 min
Procedure, shortened: (§3)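 Kinetic solubility: 10 mM DMSO stock diluted into 10 mM phosphate buffer pH 7.4 or 1.4 (final 1% DMSO), sonicated 10 min at room temperature, filtered 0.22 μm. Quantified by C18 HPLC against a standard curve. Gradient 80–95% methanol/water with trifluoroacetic acid over 19 min at 1.2 mL/min. n = 3.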

[12] = Kinetic aqueous solubility of compound in phosphate-buffer containing 1% DMSO ultrasonicated for 10 mins at pH 7.4 measured using 80-95% methanol in water as gradient for 19 mins by HPLC analysis; format: physicochemical; conditions: pH 7.4, 10 min; procedure, shortened: as §3

T2 sequence (P34972 whole entry): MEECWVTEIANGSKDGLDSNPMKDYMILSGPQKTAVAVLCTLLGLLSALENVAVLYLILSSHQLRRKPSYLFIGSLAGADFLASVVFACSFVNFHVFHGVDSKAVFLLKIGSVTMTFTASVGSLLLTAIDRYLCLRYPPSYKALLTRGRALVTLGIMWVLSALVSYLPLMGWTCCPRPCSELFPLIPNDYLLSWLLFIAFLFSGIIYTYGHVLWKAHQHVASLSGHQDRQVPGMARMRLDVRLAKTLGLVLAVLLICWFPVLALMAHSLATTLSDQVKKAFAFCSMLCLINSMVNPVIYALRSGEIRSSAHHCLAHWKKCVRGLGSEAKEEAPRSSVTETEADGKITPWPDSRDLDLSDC
T1 sequence (P21554 whole entry): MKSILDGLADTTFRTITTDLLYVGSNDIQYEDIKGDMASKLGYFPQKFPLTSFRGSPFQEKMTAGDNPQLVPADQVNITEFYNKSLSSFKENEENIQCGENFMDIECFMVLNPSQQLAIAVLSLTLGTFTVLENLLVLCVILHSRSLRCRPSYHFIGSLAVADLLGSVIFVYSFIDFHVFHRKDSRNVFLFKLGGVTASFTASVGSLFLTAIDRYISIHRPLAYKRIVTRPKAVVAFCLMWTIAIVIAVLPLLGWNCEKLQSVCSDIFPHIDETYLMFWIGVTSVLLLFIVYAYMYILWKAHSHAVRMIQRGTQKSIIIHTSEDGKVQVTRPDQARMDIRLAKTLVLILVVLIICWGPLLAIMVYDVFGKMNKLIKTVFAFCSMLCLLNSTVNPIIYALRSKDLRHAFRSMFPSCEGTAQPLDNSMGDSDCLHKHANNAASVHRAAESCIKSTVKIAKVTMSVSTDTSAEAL

SMILES	IC50 (Cannabinoid receptor 1 [1])	inhibition (Cannabinoid receptor 2 [2])	EC50 (Cannabinoid receptor 2 [3]; cho-k1)	IC50 (Cannabinoid receptor 2 [4]; cho-k1)	inhibition at 10 µM (Cannabinoid receptor 1 [5])	Activity (Cannabinoid receptor 1 [6])	Activity (Cannabinoid receptor 2 [7])	EC50 (Cannabinoid receptor 1 [8]; cho-k1)	IC50 (Cannabinoid receptor 2 [4]; read-out: IC50)	EC50 (Cannabinoid receptor 2 [3]; read-out: EC50)	Emax (Cannabinoid receptor 2 [9])	Emax (Cannabinoid receptor 1 [10])	EC50 (Cannabinoid receptor 1 [8]; read-out: EC50)	Kinetic_solubility [11]	log(Kinetic_solubility) [11]	Kinetic_solubility [12]	log(Kinetic_solubility) [12]
O=C(NC12CC3CC(CC(C3)C1)C2)c1cc2ncccc2n1CCN1CCOCC1	Not Active	< 50%	Not Active	Not Active	< 50%	< 50%	< 50%	Not Active									
O=C(NC12CC3CC(CC(C3)C1)C2)c1c[nH]c2ncccc12	Not Active	> 50%	Not Active		< 50%	< 50%	< 50%	Not Active	6500 nM								
CCCCCn1c(C(=O)NC23CC4CC(CC(C4)C2)C3)cc2cccnc21	Not Active	< 50%		Not Active	< 50%	< 50%	> 50%	Not Active		920 nM	46.2%						
O=C(NC12CC3CC(CC(C3)C1)C2)c1nc2ccccc2n1CCN1CCOCC1	Not Active	> 50%	Not Active		< 50%	< 50%	< 50%	Not Active	36 nM								
O=C(NC12CC3CC(CC(C3)C1)C2)c1cc2cccnc2[nH]1	Not Active	< 50%		Not Active	< 50%	< 50%	> 50%	Not Active		290 nM	40.7%						
O=C(NC12CC3CC(CC(C3)C1)C2)c1cc2cccnc2n1CCN1CCOCC1	Not Active	> 50%	Not Active		< 50%	> 50%	< 50%		78 nM			88.4%	650 nM				
O=C(NC12CC3CC(CC(C3)C1)C2)c1cc2cnccc2[nH]1	Not Active	< 50%		Not Active	< 50%	< 50%	> 50%	Not Active		2000 nM	121%						
CCCCCn1nc(C(=O)NC23CC4CC(CC(C4)C2)C3)c2ccccc21	Not Active	< 50%		Not Active	< 50%	> 50%	> 50%			92 nM	58.5%	99.6%	38 nM				
O=C(NC12CC3CC(CC(C3)C1)C2)c1c[nH]c2cccnc12	Not Active	< 50%	Not Active	Not Active	< 50%	< 50%	< 50%	Not Active									
O=C(NC12CC3CC(CC(C3)C1)C2)c1cc2cnccc2n1CCN1CCOCC1	Not Active	< 50%	Not Active	Not Active	< 50%	< 50%	< 50%	Not Active									
CCCCCn1cc(C(=O)NC23CC4CC(CC(C4)C2)C3)c2cnccc21	Not Active	> 50%	Not Active		< 50%	> 50%	< 50%		260 nM			41%	2100 nM				
O=C(NC12CC3CC(CC(C3)C1)C2)c1cc2ccccc2n1CCCCO														16.77 uM/L	-4.78	23.71 uM/L	-4.63
O=C(NC12CC3CC(CC(C3)C1)C2)c1nc2ccccc2[nH]1	Not Active	< 50%		Not Active	< 50%	< 50%	> 50%	Not Active		520 nM	85.3%						
CCCCCn1c(C(=O)NC23CC4CC(CC(C4)C2)C3)nc2ccccc21	Not Active	< 50%		Not Active	< 50%	< 50%	> 50%	Not Active		320 nM	62.2%						
CCCCCn1cc(C(=O)NC23CC4CC(CC(C4)C2)C3)c2ncccc21	Not Active	> 50%	Not Active		< 50%	> 50%	< 50%		12 nM			48.2%	180 nM				
O=C(NC12CC3CC(CC(C3)C1)C2)c1cn(CCN2CCOCC2)c2cccnc12	Not Active	< 50%	Not Active	Not Active	< 50%	< 50%	< 50%	Not Active									
O=C(NC12CC3CC(CC(C3)C1)C2)c1c[nH]c2ccncc12	Not Active	< 50%	Not Active	Not Active	< 50%	< 50%	< 50%	Not Active									
CCCCCn1c(C(=O)NC23CC4CC(CC(C4)C2)C3)cc2cnccc21	Not Active	< 50%	Not Active	Not Active	< 50%	< 50%	< 50%	Not Active									
CCCCCn1cc(C(=O)NC23CC4CC(CC(C4)C2)C3)c2cccnc21	Not Active	< 50%		Not Active	< 50%	> 50%	> 50%			32 nM	79.4%	39.1%	740 nM				
O=C(NC12CC3CC(CC(C3)C1)C2)c1cn(CCN2CCOCC2)c2ccncc12	Not Active	< 50%	Not Active	Not Active	< 50%	< 50%	< 50%	Not Active									
CCCCCn1c(C(=O)NC23CC4CC(CC(C4)C2)C3)cc2ncccc21	Not Active	< 50%		Not Active	< 50%	< 50%	> 50%	Not Active		220 nM	50%						
O=C(NC12CC3CC(CC(C3)C1)C2)c1cc2ncccc2[nH]1	Not Active	< 50%		Not Active	< 50%	< 50%	> 50%	Not Active		590 nM	38%						
O=C(NC12CC3CC(CC(C3)C1)C2)c1nn(CCN2CCOCC2)c2ccccc12	Not Active	< 50%		Not Active	< 50%	> 50%	> 50%			58 nM	85.3%	109%	300 nM				
